Test results as given in ChEMBL document CHEMBL1125204, “Synthesis and biological activity of sinefungin analogues” (J Med Chem, 1991).
Values belong to the compound of their own block, whether it stands above or below them.

What was measured:
Leishmania donovani [1] = assay: (§1) Apparent kinetic activity measured for protein carboxyl methyltransferase in Leishmania donovani promastigotes; format: organism-based
In short: (§2)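 Cell-free extracts of L. donovani promastigotes (strain LRC L-52) assayed for S-adenosylmethionine:protein-carboxyl methyltransferase activity, with α-globulin as the methyl-accepting substrate. Kinetic constants came from Lineweaver–Burk plots and were expressed as a Ki/Km ratio. Protein was measured by the Bradford dye-binding method against a bovine serum albumin standard.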

Leishmania donovani [2] = assay: Thymidine uptake and incorporation in Leishmania donovani promastigotes measured in the TCA insoluble material at a concentration 11.6 uM in the presence of sinefungin (0.026 uM).; format: functional
In short: (§3)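 Promastigotes at 5×10^8 cells/mL in DMEM/RPMI/FCS medium at 26 °C, equilibrated 3–4 h, then exposed 4 h to compound alone or with 0.026 μM sinefungin. Labelled 1 h with 2.5 μCi/mL [methyl-3H]thymidine and washed in cold PBS. Uptake taken from cold TCA-soluble fraction, incorporation from TCA-insoluble fraction. Protein measured by Lowry method.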

Leishmania donovani [3] = assay: Thymidine uptake and incorporation in Leishmania donovani promastigotes measured in the TCA insoluble material at a concentration 23.3 uM in the presence of sinefungin (0.026 uM).; format: functional; in short: as §3
Leishmania donovani [4] = assay: Thymidine uptake and incorporation in Leishmania donovani promastigotes measured in the TCA insoluble material at a concentration 23.3 uM.; format: functional; in short: as §3
Leishmania donovani [5] = assay: Thymidine uptake and incorporation in Leishmania donovani promastigotes measured in the TCA soluble material at a concentration 11.6 uM.; format: functional; in short: as §3
Leishmania donovani [6] = assay: Thymidine uptake and incorporation in Leishmania donovani promastigotes measured in the TCA soluble material at a concentration 23.3 uM in the presence of sinefungin (0.026 uM).; format: functional; in short: as §3
Leishmania donovani [7] = assay: Thymidine uptake and incorporation in Leishmania donovani promastigotes measured in the TCA soluble material at a concentration 23.3 uM.; format: functional; in short: as §3
Leishmania donovani [8] = assay: Cell growth of Leishmania donovani promastigotes measured at 0h of 0.26 uM sinefungin treatment before compound (260 uM) addition.; format: functional
In short: (§4)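 L. donovani LRC L-52 promastigotes, 0.5×10^6 in 500 μL, grown at 26 °C in 45% DMEM/45% RPMI 1640 (25 mM HEPES pH 7.4) with 10% heat-inactivated FCS. Compounds in water added with 0.26 μM sinefungin. Duplicate wells beside untreated cultures; hemacytometer counts; growth inhibition expressed as % of untreated.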

Leishmania donovani [9] = assay: Cell growth of Leishmania donovani promastigotes measured at 16h of 0.26 uM sinefungin treatment before compound (260 uM) addition.; format: functional; in short: as §4
Leishmania donovani [10] = assay: Cell growth of Leishmania donovani promastigotes measured at 24 hr of 0.26 uM sinefungin treatment before compound (260 uM) addition.; format: functional; in short: as §4
Leishmania donovani [11] = assay: Cell growth of Leishmania donovani promastigotes measured at 48 hr of 0.26 uM sinefungin treatment before compound (260 uM) addition.; format: functional; in short: as §4
[12] = It is the ratio of Ki value to that of Km.; format: ADME
In short: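 Ki/Km ratio for protein-carboxyl methyltransferase in cell-free promastigote extracts, α-globulin as substrate. Ki and Km read from Lineweaver–Burk plots.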

Leishmania donovani [13] = assay: Thymidine uptake and incorporation in Leishmania donovani promastigotes measured in the TCA insoluble material at a concentration 11.6 uM.; format: functional; in short: as §3
Leishmania donovani [14] = assay: Thymidine uptake and incorporation in Leishmania donovani promastigotes measured in the TCA insoluble material at a concentration 130 uM in the presence of sinefungin (0.026 uM).; format: functional; in short: as §3
Leishmania donovani [15] = assay: Thymidine uptake and incorporation in Leishmania donovani promastigotes measured in the TCA soluble material at a concentration 130 uM in the presence of sinefungin (0.026 uM).; format: functional; in short: as §3
Leishmania donovani [16] = assay: Cell growth of Leishmania donovani promastigotes measured at 0h of 0.26 uM sinefungin treatment before compound (130 uM) addition.; format: functional; in short: as §4
Leishmania donovani [17] = assay: Cell growth of Leishmania donovani promastigotes measured at 24 hr of 0.26 uM sinefungin treatment before compound (130 uM) addition.; format: functional; in short: as §4
Leishmania donovani [18] = assay: Cell growth of Leishmania donovani promastigotes measured at 48 hr of 0.26 uM sinefungin treatment before compound (130 uM) addition.; format: functional; in short: as §4
Leishmania donovani [19] = assay: Thymidine uptake and incorporation in Leishmania donovani promastigotes measured in the TCA insoluble material in the presence of sinefungin (0.026 uM).; format: functional; in short: as §3
Leishmania donovani [20] = assay: Thymidine uptake and incorporation in Leishmania donovani promastigotes measured in the TCA insoluble material.; format: functional; in short: as §3
Leishmania donovani [21] = assay: Thymidine uptake and incorporation in Leishmania donovani promastigotes measured in the TCA soluble material in the presence of sinefungin (0.026 uM).; format: functional; in short: as §3
Leishmania donovani [22] = assay: Thymidine uptake and incorporation in Leishmania donovani promastigotes measured in the TCA soluble material.; format: functional; in short: as §3
Leishmania donovani [23] = assay: Cell growth of Leishmania donovani promastigotes measured at 0h of 0.26 uM sinefungin treatment before compound addition.; format: functional; in short: as §4
Leishmania donovani [24] = assay: Cell growth of Leishmania donovani promastigotes measured at 0h of 0.26 uM sinefungin treatment before compound (148 uM) addition.; format: functional; in short: as §4
Leishmania donovani [25] = assay: Cell growth of Leishmania donovani promastigotes measured at 24 hr of 0.26 uM sinefungin treatment before compound (148 uM) addition.; format: functional; in short: as §4
Leishmania donovani [26] = assay: Thymidine uptake and incorporation in Leishmania donovani promastigotes measured in the TCA insoluble material at a concentration 1.25 uM in the presence of sinefungin (0.026 uM).; format: functional; in short: as §3
Leishmania donovani [27] = assay: Thymidine uptake and incorporation in Leishmania donovani promastigotes measured in the TCA insoluble material at a concentration 1.25 uM.; format: functional; in short: as §3
Leishmania donovani [28] = assay: Thymidine uptake and incorporation in Leishmania donovani promastigotes measured in the TCA soluble material at a concentration 1.25 uM in the presence of sinefungin (0.026 uM).; format: functional; in short: as §3
Leishmania donovani [29] = assay: Thymidine uptake and incorporation in Leishmania donovani promastigotes measured in the TCA soluble material at a concentration 1.25 uM.; format: functional; in short: as §3
Leishmania donovani [30] = assay: Thymidine uptake and incorporation in Leishmania donovani promastigotes measured in the TCA insoluble material at a concentration 2.1 uM in the presence of sinefungin (0.026 uM).; format: functional; in short: as §3
Leishmania donovani [31] = assay: Thymidine uptake and incorporation in Leishmania donovani promastigotes measured in the TCA insoluble material at a concentration 2.1 uM.; format: functional; in short: as §3
Leishmania donovani [32] = assay: Thymidine uptake and incorporation in Leishmania donovani promastigotes measured in the TCA soluble material at a concentration 2.1 uM in the presence of sinefungin (0.026 uM).; format: functional; in short: as §3
Leishmania donovani [33] = assay: Thymidine uptake and incorporation in Leishmania donovani promastigotes measured in the TCA soluble material at a concentration 2.1 uM.; format: functional; in short: as §3
Leishmania donovani [34] = assay: Cell growth of Leishmania donovani promastigotes measured at 24 hr of 0.26 uM sinefungin treatment before compound (156 uM) addition.; format: functional; in short: as §4
Leishmania donovani [35] = assay: Cell growth of Leishmania donovani promastigotes measured at 48 hr of 0.26 uM sinefungin treatment before compound (156 uM) addition.; format: functional; in short: as §4
Leishmania donovani [36] = assay: Cell growth of Leishmania donovani promastigotes measured at 0h of 0.26 uM sinefungin treatment before compound (156 uM) addition.; format: functional; in short: as §4
Leishmania donovani [37] = assay: as §1; format: ADME, organism-based; conditions: in vitro; in short: as §2

Ki (Leishmania donovani [1]): 446 µM
Ratio [12]: 8.3
Structure (SMILES): Nc1ncnc2c1ncn2[C@@H]1O[C@H](CC(N)CCCC(O)CO)[C@@H](O)[C@H]1O (stereo partly specified)
Thymidine uptake (Leishmania donovani [2]): 3391425 c.p.m. (mg of protein)-1
Thymidine uptake (Leishmania donovani [3]): 3097327 c.p.m. (mg of protein)-1
Thymidine uptake (Leishmania donovani [4]): 4079585 c.p.m. (mg of protein)-1
Thymidine uptake (Leishmania donovani [5]): 823954 c.p.m. (mg of protein)-1
Thymidine uptake (Leishmania donovani [6]): 1230950 c.p.m. (mg of protein)-1
Thymidine uptake (Leishmania donovani [7]): 1020493 c.p.m. (mg of protein)-1
Cell growth (Leishmania donovani [8]): 100%
Cell growth (Leishmania donovani [9]): 92%
Cell growth (Leishmania donovani [10]): 59%
Cell growth (Leishmania donovani [11]): 41%
Thymidine uptake (Leishmania donovani [13]): 3148603 c.p.m. (mg of protein)-1

Ki (Leishmania donovani [1]): 877 µM
Ratio [12]: 15.9
Structure (SMILES): C=CCCCC(N)C[C@H]1OC(n2cnc3c(N)ncnc32)[C@H](O)[C@@H]1O (stereo partly specified)
Thymidine uptake (Leishmania donovani [14]): 2880449 c.p.m. (mg of protein)-1
Thymidine uptake (Leishmania donovani [15]): 1703083 c.p.m. (mg of protein)-1
Cell growth (Leishmania donovani [16]): 97%
Cell growth (Leishmania donovani [17]): 65%
Cell growth (Leishmania donovani [18]): 41%

Structure (SMILES): Nc1ncnc2c1ncn2C1O[C@H](C[C@@H](N)CC[C@@H](N)C(=O)O)[C@@H](O)[C@H]1O (stereo partly specified)
Thymidine uptake (Leishmania donovani [19]): 2197110 c.p.m. (mg of protein)-1
Thymidine uptake (Leishmania donovani [20]): 956745 c.p.m. (mg of protein)-1
Thymidine uptake (Leishmania donovani [21]): 1583862 c.p.m. (mg of protein)-1
Thymidine uptake (Leishmania donovani [22]): 1741329 c.p.m. (mg of protein)-1
Cell growth (Leishmania donovani [23]): 15%

Ki (Leishmania donovani [1]): 1120 µM
Ratio [12]: 23.3
Structure (SMILES): NCCC(CN)C[C@H]1OC(n2cnc3c(N)ncnc32)[C@H](O)[C@@H]1O (stereo partly specified)
Cell growth (Leishmania donovani [24]): 93%
Cell growth (Leishmania donovani [25]): 80%

Ki (Leishmania donovani [1]): 165 µM
Ratio [12]: 3
Structure (SMILES): Nc1ncnc2c1ncn2[C@@H]1O[C@H](CC(N)CCCC(=O)O)[C@@H](O)[C@H]1O (stereo in doubt; 3a)
Thymidine uptake (Leishmania donovani [26]): 1459000 c.p.m. (mg of protein)-1
Thymidine uptake (Leishmania donovani [27]): 1772064 c.p.m. (mg of protein)-1
Thymidine uptake (Leishmania donovani [28]): 1556483 c.p.m. (mg of protein)-1
Thymidine uptake (Leishmania donovani [29]): 1499100 c.p.m. (mg of protein)-1

Ki (Leishmania donovani [1]): 380 µM
Ratio [12]: 6.9
Structure (SMILES): Nc1ncnc2c1ncn2[C@@H]1O[C@H](CC(N)CCCC(=O)O)[C@@H](O)[C@H]1O (stereo in doubt; 3b)
Thymidine uptake (Leishmania donovani [30]): 1861835 c.p.m. (mg of protein)-1
Thymidine uptake (Leishmania donovani [31]): 3284127 c.p.m. (mg of protein)-1
Thymidine uptake (Leishmania donovani [32]): 1973260 c.p.m. (mg of protein)-1
Thymidine uptake (Leishmania donovani [33]): 1161185 c.p.m. (mg of protein)-1

Ki (Leishmania donovani [1]): 103 µM
Ratio [12]: 2.1
Structure (SMILES): Nc1ncnc2c1ncn2[C@@H]1O[C@H](CC2CCNC2)[C@@H](O)[C@H]1O (stereo in doubt; 6a)
Cell growth (Leishmania donovani [34]): 74%
Cell growth (Leishmania donovani [35]): 37%
Cell growth (Leishmania donovani [36]): 83%

Ki (Leishmania donovani [1]): 140 µM
Ratio [12]: 2.9
Structure (SMILES): Nc1ncnc2c1ncn2[C@@H]1O[C@H](CC2CCNC2)[C@@H](O)[C@H]1O (stereo in doubt; 6b)

Structure (SMILES): C[S+](CC[C@H](N)C(=O)[O-])C[C@H]1O[C@@H](n2cnc3c(N)ncnc32)[C@H](O)[C@@H]1O (stereo partly specified) [ADEMETIONINE]
Km (Leishmania donovani [37]): 55 µM

Ki (Leishmania donovani [1]): 7.2 µM
Ratio [12]: 0.13
Structure (SMILES): Nc1ncnc2c1ncn2[C@@H]1O[C@H](CSCC[C@H](N)C(=O)O)[C@@H](O)[C@H]1O [S-ADENOSYLHOMOCYSTEINE]
